An excerpt weighted towards active compounds, which were near 4% of everything screened.
PHOSPHO1 block = PHOSPHO1 (human) inhibition; recombinant PHOSPHO1, absorbance phosphatase assay; inhibition, % at 13.3 µM; hit rate 1.1% among 290,000; AID 1565; in the data active means inhibition above about 60%
KCNK3 block = human KCNK3 channel inhibition, primary screen; CHO-KCNK3 thallium flux, FluxOR fluorescence; hits give low values; O14649; B-score at 10 µM; hit rate 0.84% among 340,000;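 active means B-score under library mean minus 4 SD, starting fluorescence ratio at most library mean plus 5 SD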;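 further: more negative B-score means stronger inhibition of thallium flux through KCNK3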
KCNQ1 act = potentiates or activates the human KCNQ1 potassium channel. B-score at 10 µM. CHO-K1 KCNQ1, thallium flux FluxOR fluorescence; hits give high values. hit rate 0.35% among 310,000. P51787;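 active means fluorescence ratio B-score, a plate-corrected score, at least three library SD, with initial intensity B-score within 5 SD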
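System: CHO-K1 cells stably expressing KCNQ1 / Medium: assay buffer for compound exposure, DMSO matched across wells / Reagent: thallium- and potassium-containing depolarizing buffer / Compound: one concentration, matched DMSO / Incubation: 20 min compound pretreatment at room temperature / Measured by: kinetic FluxOR fluorescence, 10 s baseline plus 110 s post-stimulus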
hERG protect = shields human hERG channel from block by proarrhythmic agents | hit rate 0.51% among 310,000 | AID 1511 | activation (rescue from dofetilide block), less the hit threshold, % at 10 µM | CHO-hERG, FluxOR thallium flux, dofetilide IC70 present;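 active means activation above the mean of controls blocked by dofetilide plus 5 SD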;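 further: thallium influx through hERG after potassium depolarization seen as dye fluorescence rise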
Target sequence (Q12809 whole entry, looked up): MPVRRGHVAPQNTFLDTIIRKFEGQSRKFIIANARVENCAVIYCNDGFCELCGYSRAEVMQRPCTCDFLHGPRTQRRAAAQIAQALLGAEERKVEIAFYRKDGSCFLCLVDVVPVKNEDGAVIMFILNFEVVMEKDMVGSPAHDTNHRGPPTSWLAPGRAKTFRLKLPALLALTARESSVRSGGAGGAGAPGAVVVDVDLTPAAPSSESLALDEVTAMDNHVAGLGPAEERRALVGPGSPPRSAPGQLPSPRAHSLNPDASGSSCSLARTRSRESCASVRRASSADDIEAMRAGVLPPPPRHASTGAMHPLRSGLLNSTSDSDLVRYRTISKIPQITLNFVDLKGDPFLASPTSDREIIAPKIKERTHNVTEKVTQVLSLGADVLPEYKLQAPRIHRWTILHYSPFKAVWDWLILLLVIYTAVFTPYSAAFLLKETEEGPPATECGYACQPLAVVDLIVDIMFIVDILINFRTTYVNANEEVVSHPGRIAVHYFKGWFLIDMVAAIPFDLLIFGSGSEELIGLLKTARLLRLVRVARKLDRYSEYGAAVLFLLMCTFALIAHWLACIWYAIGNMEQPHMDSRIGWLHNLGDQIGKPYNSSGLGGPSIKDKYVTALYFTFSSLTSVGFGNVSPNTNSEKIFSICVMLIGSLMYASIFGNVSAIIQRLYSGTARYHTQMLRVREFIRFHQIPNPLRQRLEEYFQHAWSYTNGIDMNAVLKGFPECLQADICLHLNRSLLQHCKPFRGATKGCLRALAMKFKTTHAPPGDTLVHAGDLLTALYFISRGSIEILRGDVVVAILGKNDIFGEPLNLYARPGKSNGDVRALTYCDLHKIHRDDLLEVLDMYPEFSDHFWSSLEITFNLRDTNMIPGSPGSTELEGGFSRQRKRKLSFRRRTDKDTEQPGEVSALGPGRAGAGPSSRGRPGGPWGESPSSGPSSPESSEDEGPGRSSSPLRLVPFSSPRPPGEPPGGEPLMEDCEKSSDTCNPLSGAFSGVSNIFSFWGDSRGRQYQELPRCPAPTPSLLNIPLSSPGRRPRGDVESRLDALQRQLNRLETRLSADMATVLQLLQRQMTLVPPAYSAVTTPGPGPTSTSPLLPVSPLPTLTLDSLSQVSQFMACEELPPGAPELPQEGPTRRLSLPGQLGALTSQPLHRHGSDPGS
KCNQ1 block = inhibitors of human KCNQ1 potassium channel; CHO-K1 KCNQ1, FluxOR thallium flux fluorescence; hits give high values; P51787; hit rate 1.3% among 310,000; AID 2642; B-score at 10 µM;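 active means compounds whose thallium flux B-score, printed positive for inhibition, exceeds three library SD while starting fluorescence stays within three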;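 further: channel opened by potassium depolarization with thallium stimulus after 20 min compound exposure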
KCNK9 block = blocks the human KCNK9 two-pore domain potassium channel; HEK293 KCNK9, FluxOR thallium flux fluorescence; hits give low values; B-score at 10 µM; hit rate 1.2% among 310,000; AID 488922;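 active means ratio B-score over 3 SD below the library mean, with starting fluorescence within 5 SD of its mean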;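 further: negative B-score means less thallium flux so channel inhibition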
The depositor's hits bear a star; i = inactive; · = not tested or not shown.

SMILES | PHOSPHO1 block | KCNK3 block | KCNQ1 act | hERG protect | KCNQ1 block | KCNK9 block
CCCCC(CC)C(=O)Nc1cc(=O)[nH]c2nc3ccccc3n12 (centres undefined) | 37 | i | i | -11 | i | i
COc1cccc(C(NC(C)=O)c2ccc3cccnc3c2O)c1 (centres undefined) | 45 | i | i | 1 | i | i
FC(F)(F)c1cccc(Cc2noc(CN3CCCC(OCc4ccccn4)C3)n2)c1 (centres undefined) | 64* | i | i | -12 | i | i
COc1ccccc1/C=C/C=N/n1c(-c2ccccn2)n[nH]c1=S | 16 | i | i | -7 | i | i
CCOC(=O)C1CCN(C(c2cc3ccc(C)cc3[nH]c2=O)c2nnnn2C2CCCCC2)CC1 (centres undefined) | 92* | i | i | -9 | i | i
Cc1ccc(CN2C(=O)c3ccccc3NC2c2cc(Br)ccc2O)cc1 (centres undefined) | 23 | i | i | -13 | 13* | i
CN(CC(=O)Nc1c(Cl)cccc1Cl)C(=O)Cc1ccc2c(c1)CCC2 | · | i | i | -23 | i | i
Fc1ccc(NC(=S)NCCc2ccc(Cl)cc2)cc1 | 6 | i | i | -22 | i | i
CCOc1ccc(-n2c(-c3ccccc3)c[n+]3c2CCCCC3)cc1 | 22 | i | i | -17 | 8* | i
S=C(Nc1cccc2ccccc12)N1CCN(c2ncccn2)CC1 | 88* | i | i | -3 | i | i
Cc1cccc(C(=O)Nc2ccccc2NC(=O)c2cccc(C)c2)c1 | 29 | i | i | -7 | i | i
Cc1cc(C)nc(Sc2nc(Cl)nc(N(c3ccccc3)c3ccccc3)n2)n1 | 83* | i | i | -15 | i | i
COc1ccccc1CNC(=O)c1ccc2c(=O)n3c(nc2c1)CCCCC3 | 65* | i | i | -12 | i | i
COc1ccc(C)cc1NC(=O)C(=O)NNC(=O)c1ccco1 | -10 | i | 29* | 34* | i | i
Clc1ccccc1-c1nn2c(Cn3cnc4ccccc43)nnc2s1 | 84* | i | i | -13 | i | i
O=C(Nc1ccccc1)c1ccccc1OCc1ccc(F)cc1 | 15 | i | i | -5 | i | i
Cc1ccc(-n2cc(C(C)(C)C)[nH]c2=S)cc1 | 93* | i | i | -18 | i | i
COC(=O)CSc1nnc(C)n1-c1cccc(OC)c1 | 22 | i | i | -13 | i | i
COc1ccccc1CN1CC(C(=O)N(C)CCOc2ccccc2)CCC1=O (centres undefined) | 22 | i | i | -3 | i | i
CC(=O)Nc1ccc(NC(=O)c2cc(-c3ccc(C)cc3O)n[nH]2)cc1 | 23 | i | i | -6 | i | i
COc1cnn(-c2ccc(Br)cc2)c(=O)c1SCc1ccccc1 | 12 | i | i | -5 | i | i
Nc1c(C(=O)NCc2cccnc2)sc(=S)n1-c1ccccc1 | 96* | i | i | -11 | i | i
Cc1cccc(-c2nnc(-c3ccc4ccccc4c3)o2)c1 | · | -9.2* | · | · | · | ·
CCOC(=O)CN=C1CC(C)(C)CC2=C1Sc1ncnc(N(C)C)c1N2 | 97* | i | i | -19 | i | i
CC(=O)Nc1ccc(NC(=S)Nc2ccccc2)cc1 | 1 | i | i | -9 | i | i
CCOc1ccc2[nH]c(=S)[nH]c2c1 | 103* | i | i | -6 | i | i
O=C(CSc1nnc(-c2ccccc2)n1Cc1ccco1)NCc1ccc2c(c1)OCO2 | 60* | i | i | -5 | i | i
O=C(c1cc2c(=O)n3ccccc3nc2s1)N1CCN(c2cccc(Cl)c2)CC1 | 10 | i | i | -5 | i | i
